The values below come from ChEMBL document CHEMBL1157731, “Novel KCNQ2/Q3 agonists as potential therapeutics for epilepsy and neuropathic pain” (J Med Chem, 2010).

Experiment [1] addresses Voltage-gated potassium channel, KQT; KCNQ2(Kv7.2)/KCNQ3(Kv7.3) (Homo sapiens, UniProt O43525+O43526). Put plainly: Activation of KCNQ2/KCNQ3 expressed in CHO cells by isotopic efflux assay. The class given is cell-based. In a few lines: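 86Rb+ flux in K+-channel-expressing cells loaded by culture in 86RbCl, then washed in EBSS. Preincubated with drug (0.01-30 μM in EBSS), then efflux stimulated by submaximal KCl (generally 7-20 mM) with drug still present. Supernatant and SDS lysate counted by Cherenkov. Percent efflux normalized to high-KCl (generally 30-135 mM) maximum. EC50 from eight-point half-log curves; mean of 2-4 determinations ± SEM.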

Experiment [2] relates to Mus musculus. Put plainly: Anticonvulsant activity against maximal electroshock-induced seizures in CD1 mouse model at 20 mg/kg, po treated 30 mins before electroshock application. The class given is functional, organism-based. Set-up: dose 20 mg/kg. In a few lines: (§1)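 Male CD-1 mice dosed po (10 mL/kg in 5% DMSO/95% of 0.5% HPMC/1% Tween 80) 30 min before corneal electroshock at 50 mA for 0.2 s, with 1% proparacaine in each eye. Latency to hindlimb extension recorded to 0.1 s. No extension within 6 s scored as protected (latency 6 s). Reported as protected/tested (8 per group), or EC50 derived from latency scores.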

The test system of experiment [3] is Rattus norvegicus. Put plainly: Antinociceptive activity in formalin-treated Sprague-Dawley rat model assessed as reduction in hind paw flinches at 34 mg/kg, po measured during 11 to 60 mins of phase 2 flinches. Type of experiment: functional. More on the design: scale not given: the % may be the effect or the level left. In outline:
(§2)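 A small metal band was glued to the right hind paw of male Sprague-Dawley rats 1 h before testing. Compound given po in 0.5% methylcellulose 1 h before the test, then 50 μL of 2.5% formalin injected sc into the dorsal paw. Flinches counted electromagnetically for 60 min; phase II covers 11-60 min post-injection.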

The subject of experiment [4] is Rattus norvegicus. Kind of experiment: Analgesic activity in po dosed Sprague-Dawley rat assessed as reduction of spinal nerve ligation-induced allodynia score. The class given is functional. In a few lines:
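L5 spinal nerve tightly ligated distal to the DRG under halothane in male Sprague-Dawley rats, followed by 2-3 weeks of recovery. Von Frey withdrawal thresholds taken on a wire-mesh floor (top threshold 15 g), with baseline measured before dosing. Compound given po in 0.5% methylcellulose; testing at 1 and 2 h post-dose.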

Experiment [5] deals with Mus musculus. Put plainly: Anticonvulsant activity against maximal electroshock-induced seizures in CD1 mouse model at 10 mg/kg, po treated 30 mins before electroshock application. Set-up: dose 10 mg/kg. The class given is functional, organism-based. In outline: as §1
The subject of experiment [6] is Rattus norvegicus. Put plainly: Antinociceptive activity in formalin-treated Sprague-Dawley rat model assessed as reduction in hind paw flinches at 17 mg/kg, po measured during 11 to 60 mins of phase 2 flinches. Set-up: scale not given: the % may be the effect or the level left. Type of experiment: functional. In outline:
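Male Sprague-Dawley rats dosed po in 0.5% methylcellulose 1 h before assay. A 0.5 g metal band was glued to the right hind paw 1 h beforehand. 2.5% formalin (50 μL) was injected sc into the dorsal right hind paw. An electromagnetic detector counted flinches for 60 min; phase II is 11-60 min post-injection.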

Experiment [7] relates to Rattus norvegicus. Kind of experiment: Antinociceptive activity in formalin-treated Sprague-Dawley rat model assessed as reduction in hind paw flinches at 10 mg/kg, po measured during 11 to 60 mins of phase 2 flinches. Type of experiment: functional. More on the design: scale not given: the % may be the effect or the level left. In outline:
as §2

In experiment [8] the test system is Rattus norvegicus. Kind of experiment: Analgesic activity in Sprague-Dawley rat assessed as reduction of spinal nerve ligation-induced allodynia score at 10 mg/kg, po. The class given is functional. More on the design: scale not given: the % may be the effect or the level left. In outline: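 Male Sprague-Dawley rats; L5 spinal nerve tightly ligated with 4.0 silk distal to the DRG under halothane, then 2-3 weeks recovery. Dosed po in 0.5% methylcellulose. Von Frey tactile withdrawal thresholds measured on a wire mesh floor, top threshold 15 g. Baseline taken just before dosing; testing at 1 and 2 h post-dose.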

Experiment [9] has as its target Cannabinoid receptor 1 (Homo sapiens) (UniProt P21554). Put plainly: Displacement of [3H]CP-55940 from human recombinant CB1 receptor expressed in CHO cells at 10 uM. The class given is cell-based.
Experiment [10] addresses Cannabinoid receptor 2 (Homo sapiens) (UniProt P34972). Kind of experiment: Displacement of [3H]WIN-55212-2 from human recombinant CB2 receptor expressed in CHO cells at 10 uM. Type of experiment: cell-based.
Experiment [11] has as its target Delta-type opioid receptor (Homo sapiens) (UniProt P41143). Put plainly: Displacement of [3H]DADLE from human recombinant delta opioid receptor expressed in CHO cells at 10 uM. The class given is cell-based.
For experiment [12], the target named is Kappa-type opioid receptor (Rattus norvegicus) (UniProt P34975). Kind of experiment: Displacement of [3H]U69593 from rat recombinant kappa opioid receptor expressed in CHO cells at 10 uM. Type of experiment: cell-based.
Sequence of Kappa-type opioid receptor (Rattus norvegicus) (P34975 whole entry): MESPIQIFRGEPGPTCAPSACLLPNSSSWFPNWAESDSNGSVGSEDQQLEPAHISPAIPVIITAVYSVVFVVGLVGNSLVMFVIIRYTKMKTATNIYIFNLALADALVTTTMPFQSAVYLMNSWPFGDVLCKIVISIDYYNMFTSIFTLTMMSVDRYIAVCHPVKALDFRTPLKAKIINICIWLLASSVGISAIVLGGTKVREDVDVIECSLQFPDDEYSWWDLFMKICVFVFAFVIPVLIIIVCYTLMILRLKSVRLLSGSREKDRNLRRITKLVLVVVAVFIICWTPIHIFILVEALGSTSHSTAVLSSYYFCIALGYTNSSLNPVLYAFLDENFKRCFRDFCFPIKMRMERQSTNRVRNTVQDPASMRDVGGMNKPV
The target is the same in experiment [13]. Kind of experiment: Displacement of [3H]U69593 from rat recombinant kappa opioid receptor expressed in CHO cells at 30 uM. Type of experiment: cell-based.
For experiment [14], the target named is Mu-type opioid receptor (Homo sapiens) (UniProt P35372). Put plainly: Displacement of [3H]diprenorphine from human recombinant mu opioid receptor expressed in HEK293 cells at 10 uM. Type of experiment: cell-based.
Sequence of Mu-type opioid receptor (Homo sapiens) (P35372 whole entry): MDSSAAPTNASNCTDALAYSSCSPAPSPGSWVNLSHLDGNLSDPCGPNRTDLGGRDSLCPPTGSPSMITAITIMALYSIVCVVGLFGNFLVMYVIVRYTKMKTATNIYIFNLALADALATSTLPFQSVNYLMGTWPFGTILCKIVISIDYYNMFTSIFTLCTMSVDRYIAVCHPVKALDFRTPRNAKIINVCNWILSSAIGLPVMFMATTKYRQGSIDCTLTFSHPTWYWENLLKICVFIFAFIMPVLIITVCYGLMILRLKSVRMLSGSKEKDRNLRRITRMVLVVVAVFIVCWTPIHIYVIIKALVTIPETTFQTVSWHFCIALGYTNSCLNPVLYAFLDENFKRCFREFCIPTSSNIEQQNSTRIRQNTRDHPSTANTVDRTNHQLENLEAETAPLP
The nature of experiment [15]: Binding affinity to Calcium channel DHP site at 10 uM by displacement assay.
Experiment [16] is described as follows: Binding affinity to Calcium channel diltiazem site at 10 uM by displacement assay.
The nature of experiment [17]: Binding affinity to sodium channel site 2 at 10 uM by displacement assay.
The nature of experiment [18]: Binding affinity to voltage-dependent N-type calcium channel at 10 uM by displacement assay.

The source made the active and inactive calls.

Sequence of Voltage-gated potassium channel, KQT; KCNQ2(Kv7.2)/KCNQ3(Kv7.3) (O43526 whole entry): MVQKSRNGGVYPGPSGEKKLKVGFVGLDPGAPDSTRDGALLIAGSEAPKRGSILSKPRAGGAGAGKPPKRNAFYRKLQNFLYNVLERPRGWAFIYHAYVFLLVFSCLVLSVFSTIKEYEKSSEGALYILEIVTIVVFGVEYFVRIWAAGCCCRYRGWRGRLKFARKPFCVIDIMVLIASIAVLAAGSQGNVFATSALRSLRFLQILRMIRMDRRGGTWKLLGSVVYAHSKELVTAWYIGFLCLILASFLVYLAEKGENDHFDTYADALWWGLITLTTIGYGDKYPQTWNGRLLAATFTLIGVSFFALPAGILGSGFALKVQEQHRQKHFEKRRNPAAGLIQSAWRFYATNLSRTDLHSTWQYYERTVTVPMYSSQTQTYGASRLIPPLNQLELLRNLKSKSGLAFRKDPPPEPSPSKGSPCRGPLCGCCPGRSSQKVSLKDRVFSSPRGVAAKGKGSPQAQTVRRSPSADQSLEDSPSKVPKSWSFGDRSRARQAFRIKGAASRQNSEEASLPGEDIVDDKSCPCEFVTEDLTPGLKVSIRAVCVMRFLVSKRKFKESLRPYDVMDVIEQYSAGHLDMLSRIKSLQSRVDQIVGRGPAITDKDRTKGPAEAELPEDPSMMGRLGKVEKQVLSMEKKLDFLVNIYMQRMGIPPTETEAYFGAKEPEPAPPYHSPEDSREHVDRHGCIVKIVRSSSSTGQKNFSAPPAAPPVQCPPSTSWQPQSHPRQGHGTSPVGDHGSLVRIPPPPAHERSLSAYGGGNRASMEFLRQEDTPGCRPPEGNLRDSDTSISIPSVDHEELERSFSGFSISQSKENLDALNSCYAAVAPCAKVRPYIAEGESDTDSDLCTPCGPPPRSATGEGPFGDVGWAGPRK
Sequence of Voltage-gated potassium channel, KQT; KCNQ2(Kv7.2)/KCNQ3(Kv7.3) (O43525 whole entry): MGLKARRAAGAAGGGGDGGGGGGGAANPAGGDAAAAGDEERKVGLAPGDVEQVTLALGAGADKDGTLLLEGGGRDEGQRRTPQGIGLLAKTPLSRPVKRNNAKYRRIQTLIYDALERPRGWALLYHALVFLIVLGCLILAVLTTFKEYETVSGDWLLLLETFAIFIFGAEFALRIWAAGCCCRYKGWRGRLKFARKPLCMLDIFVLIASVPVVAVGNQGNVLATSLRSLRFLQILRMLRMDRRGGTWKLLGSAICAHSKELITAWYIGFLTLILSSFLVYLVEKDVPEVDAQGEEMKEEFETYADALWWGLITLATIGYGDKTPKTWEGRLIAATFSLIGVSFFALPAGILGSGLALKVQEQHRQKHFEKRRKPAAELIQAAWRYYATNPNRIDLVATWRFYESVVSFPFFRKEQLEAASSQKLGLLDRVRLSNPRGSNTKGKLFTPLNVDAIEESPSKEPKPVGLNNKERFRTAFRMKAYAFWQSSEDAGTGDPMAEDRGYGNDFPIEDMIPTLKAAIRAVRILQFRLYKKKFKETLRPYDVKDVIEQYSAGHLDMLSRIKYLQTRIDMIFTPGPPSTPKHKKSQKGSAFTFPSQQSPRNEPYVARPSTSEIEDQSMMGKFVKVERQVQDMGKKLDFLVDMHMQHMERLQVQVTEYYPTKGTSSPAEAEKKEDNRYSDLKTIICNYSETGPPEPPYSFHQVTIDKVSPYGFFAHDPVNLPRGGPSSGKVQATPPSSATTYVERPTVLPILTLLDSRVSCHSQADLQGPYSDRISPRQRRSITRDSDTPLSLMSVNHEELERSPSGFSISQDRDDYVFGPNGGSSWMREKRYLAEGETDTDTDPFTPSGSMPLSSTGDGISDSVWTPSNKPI
Sequence of Delta-type opioid receptor (Homo sapiens) (P41143 whole entry): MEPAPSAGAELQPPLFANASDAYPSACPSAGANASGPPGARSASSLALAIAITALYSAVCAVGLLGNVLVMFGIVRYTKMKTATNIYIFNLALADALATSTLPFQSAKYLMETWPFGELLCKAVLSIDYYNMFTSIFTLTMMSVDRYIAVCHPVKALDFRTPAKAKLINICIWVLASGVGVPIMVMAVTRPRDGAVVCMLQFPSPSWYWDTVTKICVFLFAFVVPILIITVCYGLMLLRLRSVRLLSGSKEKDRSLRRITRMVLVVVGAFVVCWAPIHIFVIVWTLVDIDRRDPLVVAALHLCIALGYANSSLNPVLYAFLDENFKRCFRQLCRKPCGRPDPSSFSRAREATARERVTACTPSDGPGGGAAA
Sequence of Cannabinoid receptor 1 (Homo sapiens) (P21554 whole entry): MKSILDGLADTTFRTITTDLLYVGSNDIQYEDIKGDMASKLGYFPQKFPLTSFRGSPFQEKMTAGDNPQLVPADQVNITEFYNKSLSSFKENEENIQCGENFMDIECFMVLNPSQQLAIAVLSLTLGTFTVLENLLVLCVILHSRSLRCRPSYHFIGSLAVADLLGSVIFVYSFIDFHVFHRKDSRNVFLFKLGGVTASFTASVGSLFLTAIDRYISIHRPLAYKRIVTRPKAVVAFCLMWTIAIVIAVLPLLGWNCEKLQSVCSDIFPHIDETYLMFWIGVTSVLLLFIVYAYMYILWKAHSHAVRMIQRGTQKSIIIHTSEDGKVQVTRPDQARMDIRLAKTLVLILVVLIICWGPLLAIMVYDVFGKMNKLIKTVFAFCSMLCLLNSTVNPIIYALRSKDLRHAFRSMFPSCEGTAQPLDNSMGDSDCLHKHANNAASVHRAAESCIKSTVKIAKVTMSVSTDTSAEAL
Sequence of Cannabinoid receptor 2 (Homo sapiens) (P34972 whole entry): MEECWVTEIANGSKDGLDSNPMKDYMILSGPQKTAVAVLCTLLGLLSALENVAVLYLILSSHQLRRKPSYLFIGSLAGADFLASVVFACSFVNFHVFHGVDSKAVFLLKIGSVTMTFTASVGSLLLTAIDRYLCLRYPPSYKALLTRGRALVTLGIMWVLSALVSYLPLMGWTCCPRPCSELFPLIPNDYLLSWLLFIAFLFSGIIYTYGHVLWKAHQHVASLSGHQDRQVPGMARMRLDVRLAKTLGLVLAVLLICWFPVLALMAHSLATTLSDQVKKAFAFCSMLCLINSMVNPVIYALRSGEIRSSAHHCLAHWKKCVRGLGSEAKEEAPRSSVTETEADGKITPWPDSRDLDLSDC

The compound `Cn1/c(=N/NC(=O)CC2CCCC2)sc2cc(OC(F)(F)F)ccc21` showed an EC50 in [1] of 44 nM. In addition, in the experiment with Mus musculus [2], the result was Active. The Activity in the experiment with Rattus norvegicus [3] came to 28%.

For the compound `Cn1/c(=N/NC(=O)CC(C)(C)C)sc2cc(OC(F)(F)F)ccc21`, the ED50 with Rattus norvegicus [4] is 20 mg/kg. In experiment [1], the EC50 was determined as 49 nM. Besides, the outcome in the experiment with Mus musculus [5] was Active. Moreover, the Activity in the experiment with Rattus norvegicus [6] came out at 55%.

As for `CC(C)OC(=O)N/N=c1\sc2cc(OC(F)(F)F)ccc2n1C`, in the experiment with Rattus norvegicus [4], the ED50 is 16.2 mg/kg. In experiment [1], this compound returned an EC50 of 95 nM. Moreover, the result in the experiment with Mus musculus [2] was Active. In addition, the Activity came to 47% in the experiment with Rattus norvegicus [7]; 100% in the experiment on Rattus norvegicus [8]; 19% in experiment [9]; 0% in experiment [10]; 10% in experiment [11]; 15% in experiment [12]. Further, the Activity stood at 0% in experiment [13]; 0% in [14]; 0% in [15]; 0% in [16]; 35% in experiment [17]; 0% in experiment [18].
